# Measured values from publication PMC3014451 (Bioorganic & medicinal chemistry, 2010).
# Key:
# ALS = ALS patients; ref v; cited from earlier work
# [1] = Aqueous solubility screen in PBS; type: physicochemical; details: PBS with 1% DMSO
# Mouse plasma stability = type: in vitro ADME
# Summary of the method: (§1)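 Samples were taken at 15 s, 10, 20, 40 and 60 min and precipitated with acetonitrile containing haloperidol as internal standard, then analysed by LC-MS/MS for analyte/internal standard peak-area ratio. The plasma ratio was divided by the PBS ratio at the same time point.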
# PBS stability = type: physicochemical; details: 5 μM, 37 °C
# Summary of the method: as §1
# Microsomal stability [2] = type: in vitro ADME; details: human, liver microsomes, pH 7.4, CL’int, 37 °C, with NADPH
# Summary of the method: (§2)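 Test compound at 5 μM, in duplicate, with liver microsomes (0.275 mg/mL protein) in 100 mM potassium phosphate, 3 mM MgCl2, 2 mM NADPH, pH 7.4, at 37 °C; a parallel control omits NADPH. Aliquots at 15 sec to 60 min quenched in acidified acetonitrile. Parent quantified by LC-MS/MS against haloperidol internal standard. k from 1/Y-weighted exponential fit; T1/2 = ln2/k.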
# Microsomal stability [3] = type: in vitro ADME; details: mouse, liver microsomes
# Summary of the method: as §2
# [4] = system: mutant G93A SOD1 aggregation in PC12 cells; test: Mutant SOD1-induced cytotoxicity protection assay; type: cell-based; details: maximum cell viability in cytotoxicity protection assay
smiles,measurement,setting,value
Nc1nc2ccc(OC(F)(F)F)cc2s1 [Riluzole],prolongation of patient life,ALS,two to three
"Cc1cc(SCc2cc(=O)[nH][nH]2)c(Cl)cc1Cl [compound 1, 5-((2,4-Dichloro-5-methylphenylthio)methyl)-1H-pyrazol-3(2H)-one]",solubility at 1 h,[1],16.4 µg/mL
same,Recovery Plasma vs. PBS,Mouse plasma stability,91%
same,PBS Amount Remaining at 60 min,PBS stability,100%
same,CLint scaled at 5 μM,Microsomal stability [2],58.5 mL/min/kg
same,CLint scaled at 5 μM,"Microsomal stability [3]; pH 7.4, CL’int No NADPH, without NADPH",61.2 mL/min/kg
same,CLint scaled at 5 μM,"Microsomal stability [3]; pH 7.4, CL’int, 5 μM, 37 °C, with NADPH",292 mL/min/kg
C[C@@H]1C[C@H]2O[C@@H]2/C=C\C=C\C(=O)Cc2c(Cl)c(O)cc(O)c2C(=O)O1 [radicicol],efficacy (cell viability),[4],85%
